Measured values as given in article PMC1389615 (The Journal of General Physiology, 2004).
Positions count from the first letter of the chain named.

How the values were obtained:
Test in all cases: inside-out patch clamp, block of cGMP-activated current, Hill fit
Format in all cases: cell-based
[1] = target: T1, CNGA1 (Bos taurus, UniProt Q00194, R342D)
T1 sequence (Q00194 1-690 R342D): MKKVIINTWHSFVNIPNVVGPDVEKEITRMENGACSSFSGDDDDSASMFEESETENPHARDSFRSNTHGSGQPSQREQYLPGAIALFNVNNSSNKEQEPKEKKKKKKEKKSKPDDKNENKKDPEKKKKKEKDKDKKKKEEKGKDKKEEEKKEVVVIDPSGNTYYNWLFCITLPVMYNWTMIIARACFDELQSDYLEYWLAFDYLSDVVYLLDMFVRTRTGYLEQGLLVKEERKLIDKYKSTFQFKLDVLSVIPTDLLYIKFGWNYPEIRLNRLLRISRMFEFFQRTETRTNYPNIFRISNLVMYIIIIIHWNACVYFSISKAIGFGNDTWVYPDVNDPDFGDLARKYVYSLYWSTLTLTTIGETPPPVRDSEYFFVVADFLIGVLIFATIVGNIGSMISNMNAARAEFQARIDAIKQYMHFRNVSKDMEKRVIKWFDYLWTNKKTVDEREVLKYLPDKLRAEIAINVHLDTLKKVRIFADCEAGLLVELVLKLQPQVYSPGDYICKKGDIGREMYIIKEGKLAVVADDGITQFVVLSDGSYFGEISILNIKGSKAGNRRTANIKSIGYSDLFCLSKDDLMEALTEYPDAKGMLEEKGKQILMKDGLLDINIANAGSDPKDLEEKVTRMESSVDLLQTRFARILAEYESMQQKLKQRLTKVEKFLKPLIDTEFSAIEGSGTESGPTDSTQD

[2] = target: T2, CNGA2 (Rattus norvegicus, UniProt Q00195)
T2 sequence (Q00195 1-664): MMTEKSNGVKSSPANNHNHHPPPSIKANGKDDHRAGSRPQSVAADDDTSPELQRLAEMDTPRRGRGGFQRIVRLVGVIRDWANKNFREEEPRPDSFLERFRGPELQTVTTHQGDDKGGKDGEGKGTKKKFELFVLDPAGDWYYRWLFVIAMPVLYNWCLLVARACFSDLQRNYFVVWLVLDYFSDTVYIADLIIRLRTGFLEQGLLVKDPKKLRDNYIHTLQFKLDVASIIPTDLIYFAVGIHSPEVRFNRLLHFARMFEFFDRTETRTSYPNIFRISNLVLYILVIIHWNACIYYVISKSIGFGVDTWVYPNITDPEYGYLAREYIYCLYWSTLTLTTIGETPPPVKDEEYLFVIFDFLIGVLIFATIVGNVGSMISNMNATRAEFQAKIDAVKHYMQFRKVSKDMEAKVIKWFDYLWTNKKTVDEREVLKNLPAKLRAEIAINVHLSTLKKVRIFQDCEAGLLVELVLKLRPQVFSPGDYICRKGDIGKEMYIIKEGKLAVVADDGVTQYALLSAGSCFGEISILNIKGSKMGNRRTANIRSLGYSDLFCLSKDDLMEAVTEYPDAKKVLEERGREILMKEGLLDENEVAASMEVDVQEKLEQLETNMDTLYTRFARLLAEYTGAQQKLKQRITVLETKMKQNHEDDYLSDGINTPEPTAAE
Method in brief: (§1)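 Channels expressed in Xenopus oocytes 2–10 d after cRNA injection; inside-out patches, room temperature. […] Blocker applied at 0 mV with 20-ms steps to +20 mV every 5 s. Currents were cGMP-free subtracted. Hill fit, SEM, n = 5–7 patches.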

[3] = target: T3, CNGA1 (Bos taurus, UniProt Q00194)
T3 sequence (Q00194 1-690): T1 sequence (Q00194 1-690 R342D) with D342R
Method in brief: as §1

[4] = target: T4, CNGA1 (Bos taurus, UniProt Q00194, R342Y)
T4 sequence (Q00194 1-690 R342Y): T1 sequence (Q00194 1-690 R342D) with D342Y

Cc1cc(N)c2ccccc2[n+]1CCCCCCCCCC[n+]1c(C)cc(N)c2ccccc21 [dequalinium]
IC50 [1]: 123 ± 0.2 nM
IC50 [2]: 2400 ± 290 nM
IC50 [3]: 189 ± 4.19 nM
IC50 [4]: 91 ± 0.1 nM
